Measurements collected from several papers.
Compare with care: the assays were run in different laboratories.

Nc1nc(N)c(CNCCc2ccc(F)cc2)c(C2CC2)n1
IC50 (Vero; cell growth or viability, SRB): > 100 µM

Cc1nc(Nc2ncc(C(=O)Nc3c(C)cccc3Cl)s2)cc(N2CCN(CCO)CC2)n1
GI50 (SK-BR-3; cell growth or viability, WST-1; 72 h): 1.6 µM

COc1cc([C@@H]2c3cc4c(cc3[C@H](O)[C@H]3COC(=O)[C@H]23)OCO4)cc(OC)c1OC
EC50 (NCI-H1299; cell growth or viability, MTT; 72 h): 0.003 µM

N.N.[Cl][Pt][Cl]
inhibition (SMMC-7721; cell growth or viability, MTT; 20 µM): 73.8%

O=C1OC[C@H](Cc2cccc(O)c2)[C@H]1Cc1cccc(O)c1
IC50 (SPCA1; cell growth or viability, MTT): 42.2 µM

COc1cc2oc3cc(O)c(OC)c(CC=C(C)C)c3c(=O)c2c(O)c1CC=C(C)C
IC50 (22Rv1; cell growth or viability; 48 h): 27.1 µM

COc1ccc(CCNCc2c(N)nc(N)nc2C2CC2)cc1
IC50 (Vero; cell growth or viability, SRB): 71 µM

C[S+]([O-])CCCCN=C=S (centres unmarked)
inhibition (RAW264.7; NO release, inhibitor, Griess; 10 µM, LPS-stimulated): 91.6%

OC[C@H](Cc1cccc(O)c1)[C@H](CO)Cc1cccc(O)c1
IC50 (SPCA1; cell growth or viability, MTT): 61.1 µM

N.N.[Cl][Pt][Cl]
IC50 (HL-60; cell growth or viability, MTT; 48 h): 1.17 µM

CC(C)[C@H](NC(=O)[C@H](Cc1c[nH]c2ccccc12)NC(=O)[C@H](Cc1c[nH]cn1)NC(=O)[C@H](CCCNC(=N)N)NC(=O)[C@H](CCCNC(=N)N)NC(=O)[C@H](Cc1c[nH]c2ccccc12)NC(=O)[C@H](Cc1c[nH]c2ccccc12)NC(=O)[C@H](Cc1c[nH]cn1)NC(=O)[C@H](Cc1c[nH]c2ccccc12)NC(=O)[C@H](CCCNC(=N)N)NC(=O)[C@@H](N)CCCCN)C(=O)N[C@H](C(=O)N[C@@H](Cc1c[nH]c2ccccc12)C(N)=O)C(C)C
IC50 (RAW264.7; cell growth or viability, MTT; 24 h): 111 µM

O=C(CC(=O)c1ccccc1)c1ccccc1
IC50 (HL-60; cell growth or viability, resazurin; 72 h, dark): 15.5 µM

COc1cccc2c1C(=O)c1c(O)c3c(c(O)c1C2=O)C[C@@](O)(C(=O)CO)C[C@@H]3O[C@H]1C[C@H](N)[C@H](O)[C@H](C)O1
IC50 (SPCA1; cell growth or viability, MTT): 30 µM

Nc1nc(N)c(CNCCc2ccc(Cl)cc2)c(C2CC2)n1
IC50 (Vero; cell growth or viability, SRB): 70 µM
